Reference: ChEMBL document CHEMBL1126803, “Stereospecific and selective 5-HT2 antagonism in a series of 5-substituted trans-1-piperazino-3-phenylindans” (J Med Chem, 1993)
Values joined by “and” are separate entries in the source; they are usually repeats but may differ in a detail not shown here. Equal entries are not always repeated.

Legend:
[1] = target: Serotonin 2 (5-HT2) receptor (Rattus norvegicus, UniProt P30994+P08909+P14842); assay: Displacement of [3H]ketanserin from 5-hydroxytryptamine 2 receptor in rat cortical membranes; assay type: cell membranes, Membrane
How it was run: (§1)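 Radioligand displacement from rat brain membranes: 3H-ketanserin on cortical membranes (5-HT2), 3H-prazosin on whole brain membranes (alpha1), 3H-spiperone on striatal membranes (D2). Two full concentration-effect curves per compound, each with five test drug concentrations in triplicate spanning three decades. IC50 estimated from curves on a log-concentration scale. Outliers beyond 3 times the sd-ratio were discarded after extra determinations.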

Rattus norvegicus [2] = species: Rattus norvegicus; assay: Tested for inhibition of pergolide-induced rotation in 6-OH-DA-lesioned rats after 2 hr; assay type: functional
How it was run: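 Unilateral 6-OHDA-lesioned rats were given test drug sc 2 h before pergolide (0.05 µmol/kg, sc), which induces contralateral circling. Each dose's effect was expressed as percent of the mean of control sessions held 1 week before and 1 week after the test session in the same rat. At least four rats per dose; ED50 by log-probit analysis.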

D(2) dopamine receptor = D(2) dopamine receptor (Rattus norvegicus, UniProt P61169); assay: Displacement of [3H]spiperone from dopamine D2 receptors in rat striatal membranes; assay type: cell membranes, Membrane; how it was run: as §1
D(2) dopamine receptor, sequence (P61169 whole entry): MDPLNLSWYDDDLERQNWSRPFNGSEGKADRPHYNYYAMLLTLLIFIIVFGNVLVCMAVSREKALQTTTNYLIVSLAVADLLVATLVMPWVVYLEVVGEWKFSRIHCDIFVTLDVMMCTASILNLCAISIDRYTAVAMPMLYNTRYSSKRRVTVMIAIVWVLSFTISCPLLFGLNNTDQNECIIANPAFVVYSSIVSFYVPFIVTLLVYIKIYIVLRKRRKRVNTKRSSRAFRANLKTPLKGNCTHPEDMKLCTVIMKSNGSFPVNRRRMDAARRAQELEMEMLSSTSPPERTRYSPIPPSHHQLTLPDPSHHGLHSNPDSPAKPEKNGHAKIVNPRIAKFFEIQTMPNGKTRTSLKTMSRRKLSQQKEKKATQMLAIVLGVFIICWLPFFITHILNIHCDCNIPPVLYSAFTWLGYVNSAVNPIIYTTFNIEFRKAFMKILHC

Rattus norvegicus [3] = species: Rattus norvegicus; assay: Inhibition of quipazine-induced head twitches in rats after 2 hrs of pretreatment; assay type: functional
How it was run: (§2)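 Test drug was given sc or po to rats 2 or 24 h before quipazine (15 µmol/kg, sc). Head twitches were counted 30-40 min after quipazine, at least four animals per dose. Counts were expressed as percent of a quipazine-only control group.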

[4] = target: T1, Adrenergic receptor alpha-1 (Rattus norvegicus, UniProt P15823+P23944+P43140); assay: Displacement of [3H]prazosin from alpha-1 adrenoceptors in whole rat brain membranes; assay type: cell membranes; how it was run: as §1
T1 sequence (P15823 whole entry): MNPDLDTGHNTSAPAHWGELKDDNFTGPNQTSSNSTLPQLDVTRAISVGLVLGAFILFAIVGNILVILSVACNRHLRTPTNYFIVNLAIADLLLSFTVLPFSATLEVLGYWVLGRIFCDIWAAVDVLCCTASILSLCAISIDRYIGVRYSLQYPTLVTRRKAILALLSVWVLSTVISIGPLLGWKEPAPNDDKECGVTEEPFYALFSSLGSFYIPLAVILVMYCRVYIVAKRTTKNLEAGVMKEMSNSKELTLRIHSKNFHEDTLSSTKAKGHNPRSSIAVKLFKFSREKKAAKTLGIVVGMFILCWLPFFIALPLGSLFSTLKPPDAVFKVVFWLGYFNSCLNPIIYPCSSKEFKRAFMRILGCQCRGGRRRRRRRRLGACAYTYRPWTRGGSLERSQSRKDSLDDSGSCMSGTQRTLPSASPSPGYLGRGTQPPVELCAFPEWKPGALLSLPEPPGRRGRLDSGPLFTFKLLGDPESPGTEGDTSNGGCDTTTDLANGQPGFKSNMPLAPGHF
T1 sequence (P23944 whole entry): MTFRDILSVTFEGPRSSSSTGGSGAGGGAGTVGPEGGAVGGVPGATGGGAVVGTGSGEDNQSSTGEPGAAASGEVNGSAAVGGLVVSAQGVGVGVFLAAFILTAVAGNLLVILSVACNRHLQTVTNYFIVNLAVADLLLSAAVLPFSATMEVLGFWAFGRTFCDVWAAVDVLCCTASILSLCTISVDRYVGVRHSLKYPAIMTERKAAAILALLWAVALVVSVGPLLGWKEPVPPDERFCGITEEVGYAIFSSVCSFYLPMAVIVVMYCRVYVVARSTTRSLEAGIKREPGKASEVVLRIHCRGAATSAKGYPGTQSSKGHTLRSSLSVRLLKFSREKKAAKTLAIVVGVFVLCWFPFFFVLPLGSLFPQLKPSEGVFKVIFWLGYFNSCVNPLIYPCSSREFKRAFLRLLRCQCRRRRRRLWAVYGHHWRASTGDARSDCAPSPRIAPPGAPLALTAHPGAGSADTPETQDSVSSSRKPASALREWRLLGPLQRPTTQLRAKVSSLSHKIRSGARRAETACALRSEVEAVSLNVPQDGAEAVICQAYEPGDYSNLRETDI
T1 sequence (P43140 whole entry): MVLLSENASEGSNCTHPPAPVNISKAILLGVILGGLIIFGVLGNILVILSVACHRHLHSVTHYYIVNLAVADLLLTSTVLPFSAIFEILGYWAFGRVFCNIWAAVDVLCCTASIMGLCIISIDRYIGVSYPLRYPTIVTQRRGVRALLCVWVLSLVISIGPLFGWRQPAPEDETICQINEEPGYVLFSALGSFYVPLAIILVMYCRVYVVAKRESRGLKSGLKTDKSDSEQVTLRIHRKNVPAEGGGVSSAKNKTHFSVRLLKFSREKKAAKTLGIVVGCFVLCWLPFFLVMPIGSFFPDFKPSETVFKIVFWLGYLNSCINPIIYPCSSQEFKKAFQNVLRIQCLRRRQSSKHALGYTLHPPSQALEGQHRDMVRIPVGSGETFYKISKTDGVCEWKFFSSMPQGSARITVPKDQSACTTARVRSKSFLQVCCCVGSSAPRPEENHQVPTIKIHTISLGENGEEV

Rattus norvegicus [5] = species: Rattus norvegicus; assay: Tested for inhibition of dopamine uptake in rat brain membranes; assay type: functional, Membrane
Rattus norvegicus [6] = species: Rattus norvegicus; assay: Tested for inhibition of norepinephrine uptake in rat brain membranes; assay type: functional, Membrane
Rattus norvegicus [7] = species: Rattus norvegicus; assay: Tested for inhibition of quipazine-induced head twitches in rats after 24 hours of pretreatment; assay type: functional; how it was run: as §2
Rattus norvegicus [8] = species: Rattus norvegicus; assay: Tested for inhibition of quipazine-induced head twitches in rats after 2 hours of pretreatment; assay type: functional; how it was run: as §2
Rattus norvegicus [9] = species: Rattus norvegicus; assay: Tested for inhibition of quipazine-induced head twitches after 24 hours of pretreatment; assay type: functional; how it was run: as §2
[10] = Rattus norvegicus, read-out: ED50

Structure (SMILES) | IC50 [1] [nM] | IC50 (D(2) dopamine receptor) [nM] | IC50 [4] [nM] | IC50 (Rattus norvegicus [5]) [nM] | IC50 (Rattus norvegicus [6]) [nM] | ED50 (Rattus norvegicus [2]) [µmol/kg] | ED50 (Rattus norvegicus [3]) | ED50 (Rattus norvegicus [7]) [µmol/kg] | ED50 (Rattus norvegicus [8]) [µmol/kg] | ED50 (Rattus norvegicus [3]; [10]) [µmol/kg] | ED50 (Rattus norvegicus [9]) [µmol/kg]
O=C(O)/C=C\C(=O)O.O=C(O)/C=C\C(=O)O.O=C1NCCCN1CCN1CCN(C2CC(c3ccc(F)cc3)c3cc(F)ccc32)CC1 (single isomer, unassigned; (+)) | 1.1 | 280 | 41 | – | – | > 15 | 0.029 µM/kg and 0.07 µM/kg | – | – | – | –
CC(C)N1CCN(CCN2CCN(C3CC(c4ccc(F)cc4)c4cc(Cl)ccc43)CC2)C1=O.O=C(O)/C=C\C(=O)O.O=C(O)/C=C\C(=O)O (stereo in doubt; (+)-20) | 75 | 1300 | 340 | 70 | 50 | – | >7 µM/kg | – | – | – | –
CC(C)N1CCN(CCN2CCN(C3CC(c4ccc(F)cc4)c4cc(Cl)ccc43)CC2)C1=O.O=C(O)/C=C\C(=O)O.O=C(O)/C=C\C(=O)O (single isomer, unassigned; (-)) | 1.1 | 200 | 210 | 1900 | 2900 | > 14 | – | – | – | – | –
Fc1ccc(C2CC(N3CCN(CCN4CCNC4=S)CC3)c3ccc(Cl)cc32)cc1.O=C(O)/C=C\C(=O)O (stereo unspecified) | 1.5 | – | 52 | – | – | > 14 | – | 1.4 | 0.077 | – | –
Cc1nc2sccn2c(=O)c1CCN1CCC(=C(c2ccc(F)cc2)c2ccc(F)cc2)CC1 [RITANSERIN] | – | – | – | – | – | > 21 | – | – | – | – | –
Fc1ccc(C2CC(N3CCN(CCN4CCN=C4S)CC3)c3ccc(F)cc32)cc1.O=C(O)/C=C\C(=O)O.O=C(O)/C=C\C(=O)O (stereo unspecified) | 1.5 | 230 | 110 | – | – | > 15 | – | – | – | 0.12 | 0.62
Cl.Cl.OCCN1CCN(C2CC(c3ccc(F)cc3)c3cc(Cl)ccc32)CC1 (single isomer, unassigned; (+)) | 230 | 6300 | 2500 | – | – | – | >2.8 µM/kg | – | – | – | –
O=C1NCCN1CCN1CCN([C@@H]2C[C@@H](c3ccc(F)cc3)c3ccccc32)CC1 [IRINDALONE] | – | – | 2.6 | – | – | 7.4 | – | – | – | 0.58 | 0.75
Cl.Cl.O=C1CCCN1CCN1CCN(C2CC(c3ccc(F)cc3)c3cc(Cl)ccc32)CC1 (stereo unspecified) | 10 | 500 | 370 | – | – | – | – | – | – | 2.7 | –
Cc1ccc2c(c1)C(c1ccc(F)cc1)CC2N1CCN(CCN2CCN(C(C)C)C2=O)CC1.O=C(O)/C=C\C(=O)O.O=C(O)/C=C\C(=O)O (stereo unspecified) | 3 | 450 | 120 | – | – | – | – | – | – | 0.2 | –

Continued, in another order:

IC50 [1] [nM] | IC50 (D(2) dopamine receptor) [nM] | IC50 [4] [nM] | IC50 (Rattus norvegicus [5]) [nM] | IC50 (Rattus norvegicus [6]) [nM] | Structure (SMILES) | ED50 (Rattus norvegicus [2]) [µmol/kg] | ED50 (Rattus norvegicus [3]) | ED50 (Rattus norvegicus [7]) [µmol/kg] | ED50 (Rattus norvegicus [8]) [µmol/kg] | ED50 (Rattus norvegicus [3]; [10]) [µmol/kg] | ED50 (Rattus norvegicus [9]) [µmol/kg]
0.95 | 140 | 43 | – | – | Cl.Cl.Fc1ccc(C2CC(N3CCN(CCN4CCCNC4=S)CC3)c3ccc(F)cc32)cc1 (single isomer, unassigned; (+)) | > 37 | – | – | – | 0.017 | 0.011
1.5 | 93 | 170 | – | – | Fc1ccc(C2CC(N3CCN(CCN4CCCN=C4S)CC3)c3ccc(Cl)cc32)cc1.O=C(O)/C=C\C(=O)O.O=C(O)/C=C\C(=O)O (stereo unspecified) | – | – | – | – | 0.048 | –
1.3 | 94 | 62 | – | – | O=C(O)/C=C\C(=O)O.O=C(O)/C=C\C(=O)O.O=C1NCCCN1CCN1CCN(C2CC(c3ccc(F)cc3)c3cc(Cl)ccc32)CC1 (single isomer, unassigned; (-)) | > 15 | – | 0.072 | – | 0.11 | –
15 | 46 | 38 | – | – | O=C(O)/C=C\C(=O)O.O=C(O)/C=C\C(=O)O.OCCN1CCN(C2CC(c3ccc(F)cc3)c3cccc(Cl)c32)CC1 (stereo unspecified) | – | – | – | – | 1.3 | –
0.75 | 33 | 67 | – | – | Cl.Cl.Fc1ccc(C2CC(N3CCN(CCN4CCCNC4=S)CC3)c3ccc(Cl)cc32)cc1 (stereo in doubt; (-)-39) | > 18 | – | – | – | 0.041 | 0.021
